Experimental data reported in ChEMBL document CHEMBL1938334, “Quinoline tricyclic derivatives. Design, synthesis and evaluation of the antiviral activity of three new classes of RNA-dependent RNA polymerase inhibitors” (Bioorg Med Chem, 2011).

How the values were obtained:
Hepatitis C virus = assay: Antiviral activity against HCV1b infected in human GS4.1 cells assessed as inhibition of virus-induced cytopathogenicity by measuring viral NS4A protein level after 72 hrs by ELISA; format: functional, organism-based, Hepacivirus hominis; settings: genotype 1b
Procedure, shortened: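 GS4.1 cells are Huh-7 cells carrying a genotype 1b subgenomic replicon, kept in 0.5 mg/mL G418. They were seeded at 7.5×10^3 cells/well with two-fold serial dilutions of compound (top 75 μM) and incubated 72 h at 37 °C. Huh-7 cells without the replicon served as negative control. NS4A was measured by cell ELISA with anti-NS4A mAb A-236, peroxidase and o-phenylenediamine, A492. EC50 came from four-parameter sigmoidal fit.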

SK-MEL-28 = assay: Cytotoxicity against human SK-MEL-28 cells after 96 hrs by MTT assay; format: functional; settings: SK-MEL-28, 96 h
Procedure, shortened: (§1)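 Cells were seeded at 1×10^5 cells/mL: leukaemia/lymphoma lines in RPMI-1640, solid tumour and fibroblast lines in specific media, all with 10% FCS. Serial compound dilutions were applied for 96 h at 37 °C, 5% CO2, under conditions allowing controls at least three rounds of multiplication. Viability was read by MTT. CC50 by linear regression. Mean of three determinations.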

[1] = Antiviral activity against Vaccinia virus Lister Elstree infected in african green monkey Vero 76 cells assessed as reduction of virus-induced plaque formation after 3 days using crystal violet staining; format: functional, cell-based; settings: 72 h
Human orthopneumovirus = assay: Antiviral activity against Human respiratory syncytial virus A2 infected in african green monkey Vero 76 cells assessed as reduction of virus-induced plaque formation after 5 days using crystal violet staining; format: functional, organism-based; settings: 120 h
Poliovirus 1 = assay: Antiviral activity against Human poliovirus 1 strain Sabin Chat infected in african green monkey Vero 76 cells assessed as virus-induced reduction of plaque formation after 2 days using crystal violet staining; format: functional, cell-based; settings: Enterovirus C, 48 h
Coxsackievirus B5 = assay: Antiviral activity against Human coxsackievirus B5 Ohio-1 infected in african green monkey Vero 76 cells assessed as reduction of virus-induced plaque formation after 3 days using crystal violet staining; format: functional, organism-based; settings: Enterovirus B, Ohio-1, Vero, 72 h
MCF7 = assay: Cytotoxicity against human MCF7 cells after 96 hrs by MTT assay; format: functional; settings: MCF7, 96 h; procedure, shortened: as §1
[2] = Inhibition of HCV1b BK 6xHis-tagged recombinant NS5B Cdelta 21 RNA dependent RNA polymerase expressed in Escherichia coli (DE3) using GTP as substrate preincubated for 30 mins before substrate addition measured after 120 mins by fluorescence assay; set-up: species or system Hepatitis C virus (isolate BK)
Procedure, shortened: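 His-tagged NS5B (BVDV C-terminal Δ24; HCV1b Δ21) from E. coli Rosetta 2(DE3)pLysS, Ni-NTA purified, 500–600 ng per 20 μL. The template was poly(rC) 10 μg/mL and the primer oligo(rG)12 0.1 μg/mL, with GTP 80 μM. Buffer: 20 mM Tris pH 7.0, 0.5 mM MnCl2 or 5 mM MgCl2, 5% DMSO. Enzyme/drug 30 min at RT, then GTP added; 120 min at 37 °C (BVDV) or 25 °C (HCV). Read-out was dsRNA dye fluorescence (ex 480/em 520). IC50 from dose–response fits.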

[3] = Cytotoxicity against african green monkey Vero 76 cells after 48 to 96 hrs by crystal violet staining; format: cell-based; settings: chlorocebus sabaeus
Procedure, shortened: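 Vero-76 cells were seeded at 4×10^5 cells/mL in D-MEM with L-glutamine, kanamycin and 10% FBS, then exposed to serial compound dilutions at 37 °C, 5% CO2 for 48–96 h. Viability was read by crystal violet staining. 50% cytotoxic concentration by linear regression relative to untreated controls; mean of three independent determinations.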

[4] = Inhibition of Bovine viral diarrhea virus 1-NADL recombinant NS5B Cdelta 21 RNA dependent RNA polymerase expressed in Escherichia coli (DE3) using GTP as substrate preincubated for 30 mins before substrate addition measured after 120 mins by fluorescence assay
Reovirus sp. = assay: Antiviral activity against Reovirus type-1 3651 infected in hamster BHK21 cells assessed as inhibition of virus-induced cytopathogenicity after 3 to 4 days by MTT assay; format: functional, organism-based; settings: Reovirus sp., 3651, BHK-21
Procedure, shortened: (§2)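 Host cells were seeded in 96-well plates at 3×10^4 cells/well (MDBK) or 5×10^4 cells/well (BHK-21) and grown to confluent monolayers overnight. They were infected at m.o.i. 0.01 in maintenance MEM with 0.5% inactivated FBS. Serial compound dilutions were added after 1 h. Viability was read by MTT after 3–4 days at 37 °C. EC50 was taken by linear regression against untreated controls. Mean of three determinations.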

[5] = Cytotoxicity against BHK21 cells after 48 to 96 hrs by MTT assay; format: cell-based, Mesocricetus auratus, BHK-21; settings: hamster
Procedure, shortened: (§3)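 MDBK seeded at 6×10^5 and BHK at 1×10^6 cells/mL in MEM-Earle's with L-glutamine, 1 mM pyruvate, kanamycin, plus 10% horse serum (MDBK) or 10% FBS (BHK). Cells were grown at 37 °C, 5% CO2 with serial compound dilutions (DMSO stocks diluted in medium). Viability by MTT after 48–96 h. CC50 was taken by linear regression versus untreated controls; three independent determinations.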

Yellow fever virus = assay: Antiviral activity against Yellow fever virus 17D Stamaril Pasteur J07B01 infected in hamster BHK21 cells assessed as inhibition of virus-induced cytopathogenicity after 3 to 4 days by MTT assay; format: functional, cell-based; settings: Stamaril Pasteur J07B01, BHK-21; procedure, shortened: as §2
SK-MES-1 = assay: Cytotoxicity against human SKMES1 cells after 96 hrs by MTT assay; format: functional; settings: SK-MES-1, 96 h; procedure, shortened: as §1
WIL2-NS = assay: Cytotoxicity against human WIL2-NS cells after 96 hrs by MTT assay; format: functional; procedure, shortened: as §1
CCRF-SB = assay: Cytotoxicity against human CCRF-SB cells after 96 hrs by MTT assay; format: functional; procedure, shortened: as §1
DU-145 = assay: Cytotoxicity against human DU145 cells after 96 hrs by MTT assay; format: functional; settings: DU-145, 96 h; procedure, shortened: as §1
[6] = Antiviral activity against Bovine viral diarrhea virus 1-NADL infected in MDBK cells assessed as inhibition of virus-induced cytopathogenicity after 3 to 4 days by MTT assay; format: functional, cell-based; settings: Bovine viral diarrhea virus isolates and strains; procedure, shortened: as §2
CCRF-CEM = assay: Cytotoxicity against human CCRF-CEM cells after 96 hrs by MTT assay; format: functional; procedure, shortened: as §1
[7] = test system: Vesicular stomatitis Indiana virus; assay: Antiviral activity against clinical isolate Vesicular stomatitis Indiana virus infected in african green monkey Vero 76 cells assessed as reduction of virus-induced plaque formation after 2 days using crystal violet staining; format: functional, organism-based; settings: 48 h
Human alphaherpesvirus 1 = assay: Antiviral activity against Human herpesvirus 1 strain KOS infected in african green monkey Vero 76 cells assessed as reduction of virus-induced plaque formation after 3 days using crystal violet staining; format: functional, organism-based; settings: Human alphaherpesvirus 1, KOS, 72 h
[8] = Cytotoxicity against human CRL7065 cells after 96 hrs by MTT assay; format: cell-based, CRL-7065
Procedure, shortened: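 Foreskin fibroblasts seeded at 1×10^5 cells/mL in specific medium with 10% FCS and antibiotics; serial compound dilutions, 37 °C, 5% CO2, 96 h, under conditions allowing untreated controls at least three rounds of multiplication. MTT read-out; concentration reducing proliferation by 50% by linear regression versus untreated controls; three independent determinations.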

[9] = test system: Human immunodeficiency virus 1; assay: Antiviral activity against HIV1 3B infected in human MT4 cells assessed as inhibition of virus-induced cytopathogenicity after 4 days by MTT assay; format: functional, organism-based; settings: Human immunodeficiency virus 1, 3B, MT4, 96 h
Procedure, shortened: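 MT-4 cells (1×10^4 per well) were infected with HIV-1 IIIB at 100 CCID50, m.o.i. 0.01, together with serial compound dilutions. Viability was read by MTT after 4 days at 37 °C. EC50 was taken by linear regression versus untreated controls. Mean of three determinations.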

[10] = Cytotoxicity against human MT4 cells after 96 hrs by MTT assay; format: cell-based
Procedure, shortened: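 Exponentially growing MT-4 cells seeded at 1×10^5 cells/mL in RPMI-1640 with 10% FBS, penicillin and streptomycin. Incubated with serial compound dilutions at 37 °C, 5% CO2 for 96 h; viability by MTT. CC50 by linear regression relative to untreated controls; mean of three independent determinations.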

[11] = Cytotoxicity against MDBK cells after 48 to 96 hrs by MTT assay; format: cell-based, Bos taurus; settings: cattle; procedure, shortened: as §3
HepG2 = assay: Cytotoxicity against human HepG2 cells after 96 hrs by MTT assay; format: functional; settings: HepG2, 96 h; procedure, shortened: as §1
[12] = Cytotoxicity against human GS4.1 cells; format: cell-based
Procedure, shortened: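 Huh-7 cells carrying HCV genotype 1b subgenomic replicon, grown in D-MEM/10% FBS with 0.5 mg/mL G418. Seeded at 7.5×10^3 cells/well with two-fold serial dilutions (top 75 μM), incubated 72 h at 37 °C. Viability by MTS-type Cell Titer 96 Aqueous One reagent; CC50 from % cytotoxicity versus concentration curves.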

[13] = Cytotoxicity against human MRC5 cells after 96 hrs by MTT assay; format: cell-based; procedure, shortened: as §1

Row | Compound | CC50 (SK-MEL-28) | EC50 [1] | EC50 (Human orthopneumovirus) | EC50 (Poliovirus 1) | EC50 (Coxsackievirus B5) | CC50 (MCF7) | CC50 [3] | EC50 (Reovirus sp.) | CC50 [5] | EC50 (Yellow fever virus) | CC50 (SK-MES-1) | CC50 (CCRF-SB) | CC50 (DU-145) | EC50 [6] | CC50 (CCRF-CEM) | EC50 [7] | EC50 (Human alphaherpesvirus 1) | EC50 [9] | CC50 at 96 h [10] | CC50 [11] | also measured
1 | O=c1[nH]c2cc3cccnc3c(Cl)c2nc1Cc1ccccc1 | > 100 µM | > 88 µM | > 88 µM | > 88 µM | > 88 µM | > 100 µM | 88 µM | > 100 µM | > 100 µM | > 100 µM | > 100 µM | 25 µM | ≥ 100 µM | 2.6 µM | 19 µM | > 88 µM | > 88 µM | > 15 µM | 15 µM | > 100 µM | EC50 (Hepatitis C virus): > 65 µM; IC50 [2]: > 10 µM; IC50 [4]: 1.2 µM; CC50 (WIL2-NS): 33 µM; CC50 at 96 h [8]: > 100 µM; CC50 (HepG2): 72 µM; CC50 [12]: 65 µM
2 | CC[C@@]1(O)C(=O)OCc2c1cc1n(c2=O)Cc2cc3ccccc3nc2-1 [CAMPTOTHECIN] | 0.07 µM | – | – | – | – | 0.02 µM | – | – | – | – | 0.03 µM | 0.004 µM | 0.015 µM | – | 0.003 µM | – | – | – | – | – | CC50 (WIL2-NS): 0.005 µM; CC50 at 96 h [8]: 0.3 µM; CC50 (HepG2): 0.02 µM; CC50 at 96 h [13]: 0.2 µM
3 | O=c1[nH]c2cc3cccnc3c(Cl)c2nc1-c1ccccc1 | 5.6 µM | > 100 µM | 12 µM | > 100 µM | > 100 µM | 7.6 µM | > 100 µM | > 100 µM | > 100 µM | > 100 µM | 8 µM | 19 µM | 7.4 µM | 11 µM | 16 µM | > 100 µM | > 100 µM | > 22 µM | 22 µM | > 100 µM | EC50 (Hepatitis C virus): > 11 µM; IC50 [2]: > 10 µM; IC50 [4]: 1 µM; CC50 at 96 h [8]: 16 µM; CC50 (HepG2): 8 µM; CC50 [12]: 11 µM
4 | CCc1nc2cc3cccnc3c(Cl)c2[nH]c1=O | – | > 100 µM | 18 µM | > 100 µM | > 100 µM | – | 100 µM | 36 µM | 95 µM | > 95 µM | – | – | – | 6.5 µM | – | 35 µM | > 100 µM | > 51 µM | 51 µM | 75 µM | –
5 | Nc1ccc(-c2nc3cc4cccnc4c(Cl)c3[nH]2)cc1 | – | > 100 µM | > 100 µM | > 100 µM | 78 µM | – | > 100 µM | > 42 µM | 42 µM | > 42 µM | – | – | – | 10 µM | – | > 100 µM | > 100 µM | > 15 µM | 15 µM | 45 µM | –
6 | Oc1ccnc2c(Cl)c3nccnc3cc12 | – | > 90 µM | > 90 µM | > 90 µM | > 90 µM | – | 90 µM | > 85 µM | 85 µM | > 85 µM | – | – | – | > 63 µM | – | > 90 µM | 90 µM | > 42 µM | 42 µM | 63 µM | –
